Test: Toxicity liver stage against HepG2, at 10uM
Assay type: cell-based
Set-up: test concentration 10 uM, cell line HepG2-A16-CD81EGFP
Conditions: human, HepG2-A16-CD81EGFP cells; read-out: INHIBITION
Summary of the method: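 Uninfected HepG2-A16-CD81EGFP cells, 3 × 10^3 per well, 1536-well, plated on prespotted compound at 10 μM final, parasite-free screening media added to match infected plates; puromycin 10 μM positive, DMSO 0.5% negative; run in parallel with 48 h PbLuc assay at 37 °C, 5% CO2; viability by CellTiter-Glo luminescence, normalized to controls.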

O=c1c2ccccc2nc2n1CCC2O (stereo not drawn)
cytotoxicity at 10 µM: 7.68%

CN(C)C(=O)C1CCCN1c1ncnc2ccsc12 (stereo not drawn)
cytotoxicity at 10 µM: 4.04%

CC1=C[C@@H](CN2CCC(CO)CC2)[C@H](C(C)C)C[C@H]1Cc1nnc(C)o1
cytotoxicity at 10 µM: 8.24%

CC(C)CN1C[C@@H]2OCC(=O)N(c3ccccc3)[C@@H]2C1
cytotoxicity at 10 µM: 1.08%

CNC(=O)C(C)(C)N1CCC[C@H]1C(=O)NCC1CC1
cytotoxicity at 10 µM: 2.05%

COCC(O)CN1CC(C)(C)CN(C(=O)CCc2ccccc2)CC1=O (stereo not drawn)
cytotoxicity at 10 µM: -1.83%

OC1CN(c2nc3c(C(F)(F)F)cccc3s2)C1
cytotoxicity at 10 µM: -8.37%

CCCc1nnsc1C(=O)NCC1CCN(c2ncccn2)CC1
cytotoxicity at 10 µM: 10.6%

COc1ccc(S(=O)(=O)NCCC(O)c2ccoc2)c(C)c1 (stereo not drawn)
cytotoxicity at 10 µM: -0.608%

Cc1ccc(CN2CCC3(CCCN(C(=O)N(C)C)C3)C2)cc1 (stereo not drawn)
cytotoxicity at 10 µM: 6.28%

c1c(CN2CCCCC2)nc2n1CCN(CC1CC1)C2
cytotoxicity at 10 µM: -113%

CC(C)C(=O)N1CCC12CCCN(C(=O)c1ccnnc1)C2 (stereo not drawn)
cytotoxicity at 10 µM: 7.8%

O=C(CC1CC1)N1CCC2(CC(=O)N(c3cccc(F)c3)C2)C1 (stereo not drawn)
cytotoxicity at 10 µM: -148%

Cc1nc(N(C)C)nc2c1COCC21CCN(C(=O)C2CC2)C1 (stereo not drawn)
cytotoxicity at 10 µM: 4.27%

Cn1ccnc1CN1CC2(CCN(Cc3ccncc3)C2)C1
cytotoxicity at 10 µM: -5.76%

CCN1C[C@H]2CCN(c3ncccn3)CC[C@H]2S1(=O)=O
cytotoxicity at 10 µM: -7.08%

CCOCC(=O)N1CCCn2c(nnc2Cn2cccc2)C1
cytotoxicity at 10 µM: -130%

COCC1c2c(cnn2C)CCN1Cc1ccsc1 (stereo not drawn)
cytotoxicity at 10 µM: -13.3%

O=C(CSc1nnc2n1N=CN(c1ccccc1)C2)c1ccccc1
cytotoxicity at 10 µM: 9.11%

COc1ccc(OC)c(NC(=O)c2nc3ccccc3n(C)c2=O)c1
cytotoxicity at 10 µM: -4.71%

CCS(=O)(=O)Nc1ccc(C(=O)NCCCN2CCCC2)cc1
cytotoxicity at 10 µM: 1.83%

CC(C)N1CCOCC2(CN(Cc3ccco3)CCO2)C1 (stereo not drawn)
cytotoxicity at 10 µM: -7.53%

COc1ncccc1C(=O)N1CC[C@H]2C[C@@H](C)O[C@@H]2C1
cytotoxicity at 10 µM: -7.63%

Cc1cc(C(=O)N(C)C)nc(C2(C)CCCN2c2ccnc(C)n2)n1 (stereo not drawn)
cytotoxicity at 10 µM: -7.49%

CNC(=O)C1(CCCc2ccccn2)CN(Cc2nccn2C)C1
cytotoxicity at 10 µM: -1.23%

CC(=O)N1CCC(c2nccnc2CNC(=O)c2cc[nH]n2)CC1
cytotoxicity at 10 µM: -6.27%

O=C(CN1CCNC1=O)NCc1ccc2sccc2c1
cytotoxicity at 10 µM: 5.05%

CCCn1nccc1-c1cc(C2CCN(S(C)(=O)=O)CC2)nc(C)n1
cytotoxicity at 10 µM: -10.7%

CC(C(=O)N(Cc1ccccc1)CC(F)(F)F)S(C)(=O)=O (stereo not drawn)
cytotoxicity at 10 µM: 11%

O=C(C1CCCC1)N1CCOc2cccc(F)c21
cytotoxicity at 10 µM: -2.54%

Cc1ccc(C2CSCCN2C(=O)c2cccnc2)cc1 (stereo not drawn)
cytotoxicity at 10 µM: -4.11%

Cc1cc(C(=O)NC(C)Cc2ccccc2Cl)n(C)n1 (stereo not drawn)
cytotoxicity at 10 µM: 2.8%

O=C(Cc1cccc(F)c1F)NS(=O)(=O)c1ccc(Cl)cc1F
cytotoxicity at 10 µM: -6.11%

CN(C)Cc1ccccc1NC(=O)c1ccc(C#N)cc1
cytotoxicity at 10 µM: 4.2%

Cc1nc2n(n1)CC(NCc1nc(-c3cccs3)no1)CC2 (stereo not drawn)
cytotoxicity at 10 µM: -1.66%

CCCN(CC)Cn1ncc2cn(-c3ccccc3)nc2c1=O
cytotoxicity at 10 µM: 1.44%

CC(C)(C)CCS(=O)(=O)NCCc1csc(N2CCCC2)n1
cytotoxicity at 10 µM: 8.37%

Cc1cccc2c1OCCC2NCc1c(C(C)C)nn(C)c1N(C)C (stereo not drawn)
cytotoxicity at 10 µM: 0.423%

O=C(NC1CC1)c1cnc2n1CCCC2
cytotoxicity at 10 µM: -6.81%

CN(C)C1CCCN(C(=O)NCCC(=O)N2CCCCCC2)C1 (stereo not drawn)
cytotoxicity at 10 µM: -6.45%

CN(Cc1cc(Br)cn1C)C(=O)c1ccon1
cytotoxicity at 10 µM: -3.33%

Cc1cc(C(=O)NC(CC(C)C)C(=O)Nc2cc[nH]n2)c(C)o1 (stereo not drawn)
cytotoxicity at 10 µM: -11.7%

CC1CN(C(=O)c2ccnc(-n3cncn3)c2)c2ccccc2S1 (stereo not drawn)
cytotoxicity at 10 µM: -5.69%

O=C(CCCc1ccccn1)N1CCC(Nc2cccnn2)CC1
cytotoxicity at 10 µM: -9.73%

O=C(NCC1CC1)c1cc(Cl)c2c(c1)OCCCO2
cytotoxicity at 10 µM: 0.344%

CCCN1CCN(C(=O)c2cnn(-c3ccccc3F)c2)CC1
cytotoxicity at 10 µM: 0.313%

COC(=O)c1ccc(NC(=O)[C@@H]2CCCN2C(=O)c2ccco2)s1
cytotoxicity at 10 µM: -3.45%

CCc1cnc(CN(C)C2CCN(CCNS(=O)(=O)CC)C2)o1 (stereo not drawn)
cytotoxicity at 10 µM: 8.94%

Cc1ccc(OCC(=O)Nc2cnccc2SCCCO)cc1C
cytotoxicity at 10 µM: -2.35%

Cc1c(-c2nc(-c3cccc(CN4CCOCC4)c3)no2)cnn1C
cytotoxicity at 10 µM: -0.988%

Cn1cc(C#N)cc1C(=O)NC1(C#N)CCSCC1
cytotoxicity at 10 µM: -7.23%

Cn1cnnc1Sc1ccc(NC(=O)C2CC2)cc1Cl
cytotoxicity at 10 µM: 0.118%

O=C(c1cccc2cc[nH]c12)N1CCC2(CCOC2)C1 (stereo not drawn)
cytotoxicity at 10 µM: -152%

CC(C)OCCn1nnnc1Cc1ccc(Br)cc1
cytotoxicity at 10 µM: -5.58%

CC1CN(C(=O)NCCc2nc(C(C)C)no2)CCO1 (stereo not drawn)
cytotoxicity at 10 µM: -0.745%

Cc1nc(S(=O)(=O)CCn2cccn2)n(C2CCCC2)c1C
cytotoxicity at 10 µM: -0.829%

CCN(Cc1nc(Cc2ccccc2)no1)C1CC1
cytotoxicity at 10 µM: 6.26%

N#Cc1c(F)cccc1N1CCCC(C(=O)Nc2nncs2)C1 (stereo not drawn)
cytotoxicity at 10 µM: 4.48%

COCCN(C(=O)c1cc(-c2ccc(C)s2)[nH]n1)C1CC1
cytotoxicity at 10 µM: 11.6%

CC(C)C(C(=O)NCc1ccccc1-n1cccn1)N(C)C (stereo not drawn)
cytotoxicity at 10 µM: -3.17%

CC(c1ccccc1)N(C)C(=O)Cn1cc(NC(=O)C(C)(C)C)cn1 (stereo not drawn)
cytotoxicity at 10 µM: 4%

CCn1c(C)nnc1CN(C)C1CCN(Cc2nccn2C)C1 (stereo not drawn)
cytotoxicity at 10 µM: 17.8%

COc1ccc(C(C)=O)c(OCC(=O)NC(C)c2ccc(F)cc2)c1 (stereo not drawn)
cytotoxicity at 10 µM: 2.68%

O=C(NCCCn1cccn1)C1(c2ccc(F)cc2)CC1
cytotoxicity at 10 µM: -6.13%

Cc1ccc(-c2cc(C(=O)NC(C)C(=O)N3CCCCC3)on2)cc1 (stereo not drawn)
cytotoxicity at 10 µM: -7.17%

COc1cccc(NC(=O)N(CCO)Cc2ccsc2)c1
cytotoxicity at 10 µM: -9.87%

CCS(=O)(=O)CCn1ccc(NC(=O)CCc2cccc(C)c2)n1
cytotoxicity at 10 µM: 2.94%

Cn1nc(CN2CCCCC2)c2c1CN(C(=O)c1cccc(Cl)c1)C2
cytotoxicity at 10 µM: -1.35%

CN1CSC[C@H]1C(=O)N1CCC(Cc2ccccc2F)CC1
cytotoxicity at 10 µM: 1.01%

O=C(Nc1cnn(CC(=O)N2CCCO2)c1)c1ccccc1
cytotoxicity at 10 µM: -0.134%

Cc1cc(C)c2c(NCc3nncn3C3CCCCC3)ncnc2n1
cytotoxicity at 10 µM: -0.404%

O=C(CN1CCOCS1(=O)=O)NCc1ccccc1
cytotoxicity at 10 µM: 1.09%

OC1(CNCCc2nc3c(s2)CCCC3)CCNC1 (stereo not drawn)
cytotoxicity at 10 µM: 1.44%

COCCN1CCN(C(=O)c2ccccc2C(C)=O)[C@H]2CS(=O)(=O)C[C@H]21
cytotoxicity at 10 µM: -5.95%

CN(C)CCNc1cc(-c2ncccc2O)c2cc[nH]c2n1
cytotoxicity at 10 µM: 7.28%

Cc1cccc(-c2ncc(CNC(C)CO)cn2)c1 (stereo not drawn)
cytotoxicity at 10 µM: 2.16%

CC(C)c1nc(CN(C)C(=O)c2ccc3c(c2)OCO3)cs1
cytotoxicity at 10 µM: -1.1%

Cc1cc(NC2CCC(=O)N(C)C2)n2nccc2n1 (stereo not drawn)
cytotoxicity at 10 µM: -0.714%

Cc1csc(N2CCC(CCN3CCCC3=O)CC2)n1
cytotoxicity at 10 µM: -5.7%

Cc1nonc1CC(=O)N1CCC2(CCCN(C3CCOCC3)C2=O)C1 (stereo not drawn)
cytotoxicity at 10 µM: -95.3%

COc1cnc(N2CCCN(c3ccc(F)cc3)CC2)nc1
cytotoxicity at 10 µM: -10.6%

Cc1cc(S(=O)(=O)NCC2CNCCOC2)c(C)cc1Cl (stereo not drawn)
cytotoxicity at 10 µM: -0.708%

Cc1ccc(NC2(C(=O)NCCCc3c(C)n[nH]c3C)CCCC2)cc1
cytotoxicity at 10 µM: -10.1%

O=C(CCC(=O)N1CCC(OCc2cccnc2)CC1)c1ccccc1
cytotoxicity at 10 µM: -3.33%

CCCNC(=O)N1CCc2ccc(S(=O)(=O)N3CCOCC3)cc2C1
cytotoxicity at 10 µM: -2.56%

CN(C)C(=O)c1ccc2c(c1)N(C)C(CC(=O)NCc1ncc[nH]1)CO2 (stereo not drawn)
cytotoxicity at 10 µM: -5.93%

CCOC(=O)CC1CCCCN1C(=O)c1cc(C)oc1C (stereo not drawn)
cytotoxicity at 10 µM: 5.44%

CC(C)c1cc(-c2nn3c(C(C)C)nnc3s2)[nH]n1
cytotoxicity at 10 µM: 0.999%

CC(=O)NCCNc1nccc(CCC(F)(F)F)n1
cytotoxicity at 10 µM: -146%

CC(C)CCN1CCNC(=O)C1CC(=O)N1CCc2sccc2C1 (stereo not drawn)
cytotoxicity at 10 µM: -7.01%

CCCN(CCO)C(=O)C1CCC(=O)N(CCc2ccc(Cl)cc2)C1 (stereo not drawn)
cytotoxicity at 10 µM: -12.5%

O=C(c1ccc2[nH]c(=O)[nH]c2c1)N1CCC(Nc2cccnn2)CC1
cytotoxicity at 10 µM: 0.00528%

CC(C)c1noc(CCC(=O)NC(C)c2ccccn2)n1 (stereo not drawn)
cytotoxicity at 10 µM: -5.86%

CNc1nc(CNC(=O)Nc2cc(Cl)ccc2F)cs1
cytotoxicity at 10 µM: -6.95%

CC(C(=O)NCc1ccnc(N2CCCCCC2)c1)n1cccn1 (stereo not drawn)
cytotoxicity at 10 µM: -15.8%

O=C(Cc1csc(-c2ccsc2)n1)N1CCN(c2cnccn2)CC1
cytotoxicity at 10 µM: -7.12%

CC(C)(C)c1nc(CN2CCCC(c3noc(C4CC4)n3)C2)no1 (stereo not drawn)
cytotoxicity at 10 µM: -14.4%

Cc1nn(C)c(N(C)C)c1CNC(C)COc1ccc(F)cc1F (stereo not drawn)
cytotoxicity at 10 µM: -9.78%

O=C(NCCn1ccnc1)N1CCCN(Cc2cccs2)CC1
cytotoxicity at 10 µM: -29.7%

Cc1nc(CN(C)C2CCN(CCc3ccccn3)C2)no1 (stereo not drawn)
cytotoxicity at 10 µM: -3.85%

CCN1CCN(CCNC(=O)c2sc(C(C)C)nc2C)CC1
cytotoxicity at 10 µM: 6.23%

CC(=O)N(Cc1noc(C)n1)C1CCN(Cc2ccccn2)C1 (stereo not drawn)
cytotoxicity at 10 µM: -5.82%

Cn1cnnc1C1CCCN(C(=O)NCCc2ccccn2)C1 (stereo not drawn)
cytotoxicity at 10 µM: -21.5%

CC(C)NC(=O)N1CCc2c(CNc3ncccn3)cncc2C1
cytotoxicity at 10 µM: 5.83%

CS(=O)(=O)NCCNCc1ccc(Br)s1
cytotoxicity at 10 µM: -3.04%

CCN1CCn2c(C)cnc2C12CCN(C(=O)C(C)C)CC2
cytotoxicity at 10 µM: 3.06%

CN1CC(=O)N(c2ccsc2)CC12CCN(S(=O)(=O)c1ccccc1)C2 (stereo not drawn)
cytotoxicity at 10 µM: 1.5%

c1cnn(CCCO[C@@H]2CN(C3CCOCC3)[C@@H]3CCCO[C@@H]32)c1
cytotoxicity at 10 µM: 4.56%

Cc1noc(C)c1CN1CCC2(CC1)CN(c1ccccn1)CCO2
cytotoxicity at 10 µM: -3%

O=C(c1cccs1)N1CCC[C@]2(C[C@@H](OCc3ccncc3)CO2)C1
cytotoxicity at 10 µM: 7.92%

CCc1ccc(CN2CCC3(CCCN(C(=O)c4cnccn4)C3)C2)o1 (stereo not drawn)
cytotoxicity at 10 µM: -127%

Cn1cc(CNC2CC3(CCN(CC4CC4)CC3)c3ccccc32)cn1 (stereo not drawn)
cytotoxicity at 10 µM: -8.22%

CN(Cc1ccco1)C1CCC12CCN(C(=O)c1ccnnc1)CC2 (stereo not drawn)
cytotoxicity at 10 µM: 0.081%

Reference: ChEMBL document CHEMBL4513216, “Probing the Open Global Health Chemical Diversity Library for Multistage-Active Starting Points for Next-Generation Antimalarials” (ACS Infect Dis, 2020)
